In ChEMBL document CHEMBL1140872, “Discovery of a potent and selective inhibitor for human carbonyl reductase 1 from propionate scanning applied to the macrolide zearalenone” (Bioorg Med Chem, 2009):

How the values were obtained:
[1] = target: T1, Carbonyl reductase [NADPH] 1 (Homo sapiens) (UniProt P16152); assay: Binding affinity to human recombinant carbonyl reductase 1 expressed in Escherichia coli assessed as thermal shift by differential scanning fluorimetry in presence of NADP+
T1 sequence (whole entry): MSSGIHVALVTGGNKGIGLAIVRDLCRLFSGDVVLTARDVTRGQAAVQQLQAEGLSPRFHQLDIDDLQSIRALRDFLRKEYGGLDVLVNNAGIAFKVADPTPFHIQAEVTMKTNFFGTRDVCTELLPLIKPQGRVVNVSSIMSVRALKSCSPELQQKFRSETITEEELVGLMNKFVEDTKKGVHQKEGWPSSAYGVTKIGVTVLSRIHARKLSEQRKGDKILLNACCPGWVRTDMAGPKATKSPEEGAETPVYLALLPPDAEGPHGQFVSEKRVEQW
Summary of the method: (§1)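 Thermal-shift (DSF) binding assay with purified recombinant catalytic domains or proteins carrying an N- or C-terminal His6 tag or GST fusion. Purity was >95% by SDS/PAGE and identity was confirmed by MS. Protein was at 2 µM final in 10 mM HEPES pH 7.5 and 150 mM NaCl. Tm shift is reported, with 2 °C as the threshold for binding.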

[2] = target: T2, Serine/threonine-protein kinase PLK4 (Homo sapiens) (UniProt O00444); assay: Binding affinity to human recombinant PLK4 expressed in Escherichia coli assessed as thermal shift by differential scanning fluorimetry; summary of the method: as §1
T2 sequence (whole entry): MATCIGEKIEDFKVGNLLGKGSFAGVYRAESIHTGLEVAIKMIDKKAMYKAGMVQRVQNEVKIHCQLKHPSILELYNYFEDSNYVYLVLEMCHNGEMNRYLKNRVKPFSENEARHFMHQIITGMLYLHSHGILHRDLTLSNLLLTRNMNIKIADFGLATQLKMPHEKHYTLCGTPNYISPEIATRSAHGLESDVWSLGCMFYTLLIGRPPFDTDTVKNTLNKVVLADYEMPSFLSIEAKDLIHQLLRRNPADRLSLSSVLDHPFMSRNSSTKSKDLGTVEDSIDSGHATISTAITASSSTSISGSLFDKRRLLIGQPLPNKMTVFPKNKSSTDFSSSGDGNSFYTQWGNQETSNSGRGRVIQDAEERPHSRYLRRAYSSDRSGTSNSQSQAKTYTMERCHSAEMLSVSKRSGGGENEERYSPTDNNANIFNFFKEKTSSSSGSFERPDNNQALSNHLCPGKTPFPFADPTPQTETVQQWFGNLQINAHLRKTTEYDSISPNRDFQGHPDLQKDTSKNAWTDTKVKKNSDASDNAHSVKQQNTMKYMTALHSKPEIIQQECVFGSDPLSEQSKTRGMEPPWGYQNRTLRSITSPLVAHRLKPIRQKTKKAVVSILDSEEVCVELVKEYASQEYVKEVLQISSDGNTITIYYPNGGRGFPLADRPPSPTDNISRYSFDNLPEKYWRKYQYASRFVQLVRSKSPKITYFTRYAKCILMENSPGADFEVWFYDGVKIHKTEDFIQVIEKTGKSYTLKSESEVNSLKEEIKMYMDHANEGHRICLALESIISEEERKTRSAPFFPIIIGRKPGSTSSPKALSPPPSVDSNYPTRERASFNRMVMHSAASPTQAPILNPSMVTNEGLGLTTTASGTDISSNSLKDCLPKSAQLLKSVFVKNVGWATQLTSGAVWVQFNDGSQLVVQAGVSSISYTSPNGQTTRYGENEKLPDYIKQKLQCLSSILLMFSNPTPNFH

[3] = target: T3, Mitogen-activated protein kinase kinase kinase 5 (Homo sapiens) (UniProt Q99683); assay: Binding affinity to human recombinant MAP3K5 expressed in Escherichia coli assessed as thermal shift by differential scanning fluorimetry; summary of the method: as §1
T3 sequence (whole entry): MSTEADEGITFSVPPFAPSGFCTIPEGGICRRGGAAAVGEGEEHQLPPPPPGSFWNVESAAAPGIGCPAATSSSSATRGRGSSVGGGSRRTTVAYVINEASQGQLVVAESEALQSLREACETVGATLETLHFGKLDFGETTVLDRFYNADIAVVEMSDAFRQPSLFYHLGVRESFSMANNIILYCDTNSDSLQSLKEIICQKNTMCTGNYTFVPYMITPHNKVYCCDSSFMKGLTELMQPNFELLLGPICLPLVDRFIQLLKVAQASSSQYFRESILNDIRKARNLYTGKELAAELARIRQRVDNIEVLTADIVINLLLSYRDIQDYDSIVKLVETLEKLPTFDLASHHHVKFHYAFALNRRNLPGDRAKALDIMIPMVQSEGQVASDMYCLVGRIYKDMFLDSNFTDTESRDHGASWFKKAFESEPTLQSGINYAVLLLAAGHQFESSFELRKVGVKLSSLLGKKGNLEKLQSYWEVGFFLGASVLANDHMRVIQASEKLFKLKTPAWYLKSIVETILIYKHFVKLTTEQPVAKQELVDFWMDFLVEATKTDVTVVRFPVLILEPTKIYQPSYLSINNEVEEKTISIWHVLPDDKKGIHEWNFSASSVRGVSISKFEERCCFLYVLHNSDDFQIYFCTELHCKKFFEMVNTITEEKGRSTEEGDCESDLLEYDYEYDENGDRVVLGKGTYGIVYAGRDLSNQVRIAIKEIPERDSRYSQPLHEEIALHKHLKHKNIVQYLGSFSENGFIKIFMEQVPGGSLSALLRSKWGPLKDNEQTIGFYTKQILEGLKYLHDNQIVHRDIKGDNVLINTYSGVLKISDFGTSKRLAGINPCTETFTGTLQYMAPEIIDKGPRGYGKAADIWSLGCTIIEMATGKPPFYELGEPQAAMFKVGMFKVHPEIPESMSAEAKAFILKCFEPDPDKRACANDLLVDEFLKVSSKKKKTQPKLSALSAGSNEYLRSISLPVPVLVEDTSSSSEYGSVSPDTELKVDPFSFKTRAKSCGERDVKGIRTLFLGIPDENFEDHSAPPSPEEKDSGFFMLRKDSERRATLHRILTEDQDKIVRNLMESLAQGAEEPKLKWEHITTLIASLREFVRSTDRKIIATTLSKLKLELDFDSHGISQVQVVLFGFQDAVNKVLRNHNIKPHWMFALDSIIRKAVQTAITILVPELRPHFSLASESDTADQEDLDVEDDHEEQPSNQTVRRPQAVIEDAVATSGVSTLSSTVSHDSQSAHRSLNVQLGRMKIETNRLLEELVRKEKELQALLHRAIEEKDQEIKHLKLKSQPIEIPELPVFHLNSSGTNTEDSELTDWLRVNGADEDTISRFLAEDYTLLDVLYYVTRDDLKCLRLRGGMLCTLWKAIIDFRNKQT

[4] = target: Serine/threonine-protein kinase pim-2 (Homo sapiens) (UniProt Q9P1W9); assay: Binding affinity to human recombinant PIM2 expressed in Escherichia coli assessed as thermal shift by differential scanning fluorimetry; summary of the method: as §1
Chain of Serine/threonine-protein kinase pim-2 (Homo sapiens) (Q9P1W9 whole entry, looked up): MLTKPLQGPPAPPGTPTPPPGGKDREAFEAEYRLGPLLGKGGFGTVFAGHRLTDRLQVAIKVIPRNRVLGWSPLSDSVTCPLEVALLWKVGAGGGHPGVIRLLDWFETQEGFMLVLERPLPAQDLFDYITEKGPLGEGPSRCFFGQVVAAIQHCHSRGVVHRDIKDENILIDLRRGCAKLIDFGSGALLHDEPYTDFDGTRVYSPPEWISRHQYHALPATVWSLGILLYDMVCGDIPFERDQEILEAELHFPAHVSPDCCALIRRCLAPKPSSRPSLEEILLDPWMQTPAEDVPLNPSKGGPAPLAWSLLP

SMILES	Tm [1] [°C]	Tm [2] [°C]	Tm [3] [°C]	Tm [4] [°C]
COc1cc2c(c(OC)c1)C(=O)O[C@@H](C)CCC[C@@H](O)[C@@H](C)CC/C=C/2	< 2	< 2	< 2	< 2
COC1=C2C[C@@H](C)C[C@H](OC)[C@H](O)[C@@H](C)/C=C(\C)[C@H](OC(N)=O)[C@@H](OC)/C=C\C=C(/C)C(=O)NC(=CC1=O)C2=O	< 2	< 2	< 2	< 2
COc1cc2c(c(OC)c1)C(=O)O[C@@H](C)CCCC(=O)[C@@H](C)CC/C=C/2	< 2	< 2	< 2	< 2
COc1cc(O)c2c(c1)/C=C/CC[C@H](C)C(=O)CCC[C@H](C)OC2=O	< 2	< 2	< 2	< 2
C[C@H]1CCCC(=O)[C@@H](C)CC/C=C/c2cc(O)cc(O)c2C(=O)O1	3.9	< 2	< 2	< 2
C[C@@H]1C[C@H]2O[C@@H]2/C=C\C=C\C(=O)Cc2c(Cl)c(O)cc(O)c2C(=O)O1 [RADICICOL]	4.6	< 2	< 2	< 2
C[C@H]1CCCC(=O)CCC/C=C/c2cc(O)cc(O)c2C(=O)O1	3.6	< 2	< 2	2.6
